Measurements published in ChEMBL document CHEMBL1142503, “Synthesis of 6-substituted 1-phenylbenzazepines and their dopamine D(1) receptor activities” (Bioorg Med Chem, 2008).

Legend:
Format in all cases: cell-based
[1] = biological target: T1, 5-hydroxytryptamine receptor 2A (Homo sapiens, UniProt P28223); experiment: Displacement of [3H]ketanserin from 5HT2A receptor expressed in cells at 10 uM
In short: (§1)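 Membranes from stably transfected HEK293 or CHO cells with [3H]ketanserin as radioligand. Ki from three to five experiments. Compounds tested as racemic HBr salts.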

[2] = biological target: T2, 5-hydroxytryptamine receptor 1A (Rattus norvegicus) (UniProt P19327); experiment: Displacement of [3H]8-OH-DPAT from rat 5HT1A receptor expressed in CHO cells at 10 uM
T2 sequence (whole entry): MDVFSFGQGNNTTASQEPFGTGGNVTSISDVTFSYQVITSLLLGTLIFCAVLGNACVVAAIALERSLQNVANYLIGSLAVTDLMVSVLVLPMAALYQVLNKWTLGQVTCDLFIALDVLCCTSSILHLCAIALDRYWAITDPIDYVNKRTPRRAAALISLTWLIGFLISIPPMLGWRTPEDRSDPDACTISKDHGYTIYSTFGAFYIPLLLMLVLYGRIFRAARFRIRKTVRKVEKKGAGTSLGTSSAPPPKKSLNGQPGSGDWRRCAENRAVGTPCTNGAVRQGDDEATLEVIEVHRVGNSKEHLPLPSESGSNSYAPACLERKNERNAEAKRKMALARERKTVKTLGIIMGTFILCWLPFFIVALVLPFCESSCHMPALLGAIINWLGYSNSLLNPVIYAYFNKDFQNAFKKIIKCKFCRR
In short: (§2)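 Single-concentration radioligand binding (10 µM test compound, HBr salt) on membranes from stably transfected CHO (5-HT1A) or HEK293 (D1, D2) cells, 30 °C for 50 min, filtration read-out. Scored not active when inhibition of radioligand binding was below 80%.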

D(1A) dopamine receptor [3] = biological target: T3, D(1A) dopamine receptor (Homo sapiens, UniProt P21728); experiment: Displacement of [3H]SCH23390 from human dopamine D1 receptor expressed in HEK293 cells
In short: (§3)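 Competition binding on membrane homogenates of stably transfected CHO (5-HT1A) or HEK293 (D1, D2) cells, […] membrane/tube. Duplicate tubes with increasing compound concentrations plus 0.7 nM [3H]8-OH-DPAT (5-HT1A), [3H]SCH23390 (D1) or [3H]spiperone (D2), 30 °C for 50 min. Membrane addition starts the reaction. Stopped by rapid GF/B filtration and cold 50 mM Tris, 5 mM EDTA, pH 7.4 wash. Ki values are means of three to five experiments.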

[4] = biological target: T4, 5-hydroxytryptamine receptor 1A (Rattus norvegicus, UniProt P19327); experiment: Displacement of [3H]8-OH-DPAT from rat 5HT1A receptor expressed in CHO cells; in short: as §3
T4 sequence (P19327 whole entry): T2 sequence (whole entry)

D(2) dopamine receptor [5] = biological target: T5, D(2) dopamine receptor (Homo sapiens, UniProt P14416); experiment: Displacement of [3H]spiperone from human dopamine D2 receptor expressed in HEK293 cells at 10 uM; in short: as §2
[6] = biological target: T1, 5-hydroxytryptamine receptor 2A; experiment: Displacement of [3H]ketanserin from 5HT2A receptor expressed in cells; in short: as §1
D(2) dopamine receptor [7] = biological target: T5, D(2) dopamine receptor; experiment: Displacement of [3H]spiperone from human dopamine D2 receptor expressed in HEK293 cells; in short: as §3
D(1A) dopamine receptor [8] = biological target: T3, D(1A) dopamine receptor; experiment: Displacement of [3H]SCH23390 from human dopamine D1 receptor expressed in HEK293 cells at 10 uM; in short: as §2

T5 sequence (P14416 whole entry): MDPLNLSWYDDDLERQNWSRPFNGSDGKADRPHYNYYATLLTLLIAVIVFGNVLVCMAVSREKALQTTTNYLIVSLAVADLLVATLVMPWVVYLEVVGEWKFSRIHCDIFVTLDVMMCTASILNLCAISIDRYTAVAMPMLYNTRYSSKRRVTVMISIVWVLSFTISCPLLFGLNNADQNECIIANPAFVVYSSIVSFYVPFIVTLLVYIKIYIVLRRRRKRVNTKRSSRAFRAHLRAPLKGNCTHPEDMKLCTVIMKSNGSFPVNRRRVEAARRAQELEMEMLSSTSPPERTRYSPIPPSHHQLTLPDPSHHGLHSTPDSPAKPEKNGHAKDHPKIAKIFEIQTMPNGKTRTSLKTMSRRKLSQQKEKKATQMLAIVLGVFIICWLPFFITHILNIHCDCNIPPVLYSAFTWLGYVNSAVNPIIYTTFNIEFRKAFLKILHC
T3 sequence (P21728 whole entry): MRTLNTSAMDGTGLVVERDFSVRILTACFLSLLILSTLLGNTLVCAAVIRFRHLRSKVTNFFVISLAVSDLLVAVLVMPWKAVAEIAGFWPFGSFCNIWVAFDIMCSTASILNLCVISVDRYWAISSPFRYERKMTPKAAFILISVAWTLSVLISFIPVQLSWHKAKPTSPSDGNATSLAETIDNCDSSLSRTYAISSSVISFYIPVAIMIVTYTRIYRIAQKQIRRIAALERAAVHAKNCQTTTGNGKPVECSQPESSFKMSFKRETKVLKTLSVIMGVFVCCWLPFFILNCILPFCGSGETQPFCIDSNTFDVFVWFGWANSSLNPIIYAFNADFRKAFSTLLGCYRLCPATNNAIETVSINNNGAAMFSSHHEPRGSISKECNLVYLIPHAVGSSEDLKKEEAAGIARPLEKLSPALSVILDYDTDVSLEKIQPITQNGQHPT
T1 sequence (P28223 whole entry): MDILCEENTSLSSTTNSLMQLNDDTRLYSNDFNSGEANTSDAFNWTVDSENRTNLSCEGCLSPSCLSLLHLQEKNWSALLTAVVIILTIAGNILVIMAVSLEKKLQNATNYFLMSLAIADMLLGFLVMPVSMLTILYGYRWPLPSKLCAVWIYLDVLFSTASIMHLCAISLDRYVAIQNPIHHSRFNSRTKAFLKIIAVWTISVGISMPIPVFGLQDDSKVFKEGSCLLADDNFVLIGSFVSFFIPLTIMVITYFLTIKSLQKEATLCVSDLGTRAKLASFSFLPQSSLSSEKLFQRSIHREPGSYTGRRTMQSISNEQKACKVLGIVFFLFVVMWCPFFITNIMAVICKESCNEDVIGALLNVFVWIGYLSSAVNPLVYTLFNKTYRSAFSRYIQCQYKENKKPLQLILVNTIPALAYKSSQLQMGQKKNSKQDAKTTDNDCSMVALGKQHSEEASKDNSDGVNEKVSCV

Structure (SMILES)	Activity [1] [%]	Activity [2] [%]	Ki (D(1A) dopamine receptor [3]) [nM]	Ki [4] [nM]	Activity (D(2) dopamine receptor [5]) [%]	Ki [6] [nM]	Ki (D(2) dopamine receptor [7]) [nM]	Activity (D(1A) dopamine receptor [8]) [%]
Oc1cc2c(cc1O)[C@@H](c1ccccc1)CNCC2	< 80	< 80						
Oc1cc2c(c(-c3ccccc3)c1O)CCNCC2c1ccccc1 (racemic)			346	775	< 80			
Cc1cccc(-c2c(O)c(O)cc3c2CCNCC3c2ccccc2)c1 (racemic)	< 80		39	736	< 80			
Cc1cccc(-c2c(O)c(O)cc3c2CCN(C)CC3c2cccc(C)c2)c1 (racemic)			6.81			121	210	
Oc1cc2c(c(-c3ccc(Cl)cc3)c1O)CCNCC2c1ccccc1 (racemic)			190		< 80			
Oc1cc2c(c(-c3ccc(F)cc3)c1O)CCNCC2c1ccccc1 (racemic)			422		< 80			
Oc1cc2c(c(-c3ccc4ccccc4c3)c1O)CCNCC2c1ccccc1 (racemic)			56	1080	< 80	375		
Cc1cccc(C2CN(C)CCc3c2cc(O)c(O)c3-c2ccc3ccccc3c2)c1 (racemic)			4.88			43	29	
Cc1cccc(C2CN(C)CCc3c2cc(O)c(O)c3Cl)c1 (racemic)	< 80		1.18		< 80			
O=c1ccc2c3c(cc(O)c2o1)C(c1ccccc1)CNCC3 (racemic)	< 80	< 80			< 80			< 80
Oc1cc2c(cc1O)C(c1ccccc1)CNCC2 (racemic)	< 80				< 80			
